# Screening data (PubChem BioAssay)
# Rpn11 block = blocks the human proteasome subunit Rpn11. human 26S proteasome, Ub4-pepOG fluorescence polarization; 20S core pre-blocked with epoxomicin. inhibition, % at 20 µM. hit rate 0.59% among 360,000. AID 588493;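 active means inhibition at 20 µM, scaled to each plate's controls, above about 33%, limit read from the data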
# HNF4A DNA FP = change in binding of human HNF4 alpha to DNA | P41235 | HNF4a-FITC DNA binding, fluorescence polarization, 1 h | activity change, % at 10 µM | hit rate 0.3% among 360,000 | AID 1224865; in the data active means activity change above about 30%, passing the limit was not always enough
# Target sequence (P41235 whole entry, looked up): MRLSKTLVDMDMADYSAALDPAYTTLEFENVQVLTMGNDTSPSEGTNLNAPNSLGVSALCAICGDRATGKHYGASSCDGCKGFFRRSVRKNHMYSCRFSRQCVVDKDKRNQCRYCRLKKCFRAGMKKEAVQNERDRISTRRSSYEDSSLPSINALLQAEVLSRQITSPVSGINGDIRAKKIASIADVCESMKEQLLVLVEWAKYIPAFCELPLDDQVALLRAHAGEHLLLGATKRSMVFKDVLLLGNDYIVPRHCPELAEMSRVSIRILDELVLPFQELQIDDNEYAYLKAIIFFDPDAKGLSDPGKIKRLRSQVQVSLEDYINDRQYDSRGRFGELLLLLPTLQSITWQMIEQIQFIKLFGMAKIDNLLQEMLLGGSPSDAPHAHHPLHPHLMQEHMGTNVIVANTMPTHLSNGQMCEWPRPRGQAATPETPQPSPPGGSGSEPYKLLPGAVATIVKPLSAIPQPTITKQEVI
# CSN deneddyl inh = blocks human CSN-mediated cullin deneddylation; AID 651999; Purified CSN, SCF-Nedd8-OG deneddylation, fluorescence polarization; Q92905; hit rate 0.38% among 360,000; inhibition, % at 12.5 µM;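 active means pattern-corrected inhibition above about 35%, with an unprinted fluorescence ratio check between 0.5 and 1.5, limit read from the data, passing the limit was not always enough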
#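 Material: purified human Csn5 enzyme expressed in HEK293T cells / Medium: Tris buffer pH 7.5, NaCl, DTT, Tween-20, trehalose, ovalbumin / Compound dosing: 12.5 µM single point / Schedule: 90 min incubation of compound, enzyme and substrate at room temperature / Signal: fluorescence polarization of the substrate / Control set: no-enzyme wells high, enzyme-with-substrate wells low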
# TPT1 inh = C. albicans TPT1 enzyme inhibition. recombinant caTPT1, FP RNA substrate dephosphorylation. inhibition, % at 5 µM. hit rate 0.81% among 300,000;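 active means inhibition above the mean of all tested compounds plus 3 SD, set per screening campaign, cut at about 24% in these data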
# Neddylation inh = blocks human cullin neddylation | P61081+Q13564 | TR-FRET cullin neddylation, biochemical | inhibition, % at 25 µM | hit rate 0.58% among 360,000; in the data active means inhibition above about 36%
# Rin1 Abl inh = blocks binding of human Rin1 to Abl; P00519+Q13671; TR-FRET Rin1/Abl binding, biochemical; inhibition, % at 7.35 µM; hit rate 0.4% among 360,000; AID 588664; in the data active means inhibition above about 5%, passing the limit was not always enough
# caTPT1 confirm = confirmation of Candida albicans TPT1 inhibitors; shares compounds with TPT1 inh; recombinant caTPT1, fluorescence polarization, RNase T1 coupled; inhibition, % at 5 µM; hit rate 74% among 2,400;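 active means inhibition above the primary screen limit, the mean inhibition of all tested compounds plus 3 SD, cut at about 25% in these data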
# RNase T1 counter = RNase T1 inhibition in TPT1 counter-screen. inhibition, % at 5 µM. RNase T1 cleavage, fluorescence polarization, 1536-well. hit rate 83% among 2,400. shares compounds with TPT1 inh. AID 2153;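 active means inhibition above the solvent-only control well mean plus 3 SD, limit set per screening run, cut at about 23% in these data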;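 further: inhibitors block cleavage so intact labeled substrate keeps polarization high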
# Target sequence (P00651 whole entry, looked up): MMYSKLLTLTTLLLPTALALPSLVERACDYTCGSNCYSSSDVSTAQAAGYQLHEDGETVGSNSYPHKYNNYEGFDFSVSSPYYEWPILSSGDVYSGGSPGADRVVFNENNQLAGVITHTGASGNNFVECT
# Rpn11 confirm = Rpn11 inhibition confirmation, single concentration; shares compounds with Rpn11 block; purified human 26S proteasome, Ub4-pepOG fluorescence polarization; proteasome pretreated with epoxomicin; inhibition, % at 20 µM; hit rate 29% among 1,900; AID 602318
# MMP-2 counter = blocks human MMP-2, flagging nonselective RPN11 hits | inhibition, % at 20 µM | AID 602330 | recombinant MMP-2, FRET peptide cleavage fluorescence | shares compounds with Rpn11 block | hit rate 4% among 1,900;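 further: human MMP-2 activated beforehand with APMA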
# Thrombin FP = thrombin (bovine) inhibition counter-screen; inhibition, % at 20 µM; shares compounds with Rpn11 block; hit rate 13% among 1,900; bovine thrombin cleavage of Ub4-pepOG, fluorescence polarization;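 active means mean inhibition at least 40% at 20 µM, or signal 3 deviations below plate average, so some actives read negative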
# HNF4a DNA conf = change in binding of human HNF4 alpha to DNA, retest. shares compounds with HNF4A DNA FP. HNF4A-FITC DNA binding, fluorescence polarization, 1 h. activity change, % at 12.5 µM. hit rate 99% among 210; call rule not given here
# A number is an active result; n = inactive; x = no result shown. Most compounds without a hit are left out; they make up all but 2.4% or so of the library. Unless noted, no stated cut-off is given here; in the data, active means inhibition above about 40%; inactive means the rest.
SMILES,Rpn11 block,HNF4A DNA FP,CSN deneddyl inh,TPT1 inh,Neddylation inh,Rin1 Abl inh,Rpn11 confirm,MMP-2 counter,Thrombin FP,others
CC(NC(=O)C1CCN(C(=O)c2cccs2)CC1)c1ccc(S(N)(=O)=O)cc1 (configuration not stated),66.9,n,101.5,x,n,n,62.7,n,n,
COc1cc(/C=C(/C#N)c2nc3ccccc3c(=O)[nH]2)ccc1O,140,47,80,102,n,n,n,n,n,caTPT1 confirm=126;RNase T1 counter=124;HNF4a DNA conf=58
O=C(N/N=C/c1cc(Br)c(O)c(Br)c1)c1cc2c(ccc3ccccc32)o1,73.9,n,n,x,51.3,n,59.0,n,138.9,
N#Cc1cc(C#N)c(SCC(=O)N2CC(=O)Nc3ccccc32)nc1N,43.4,n,n,x,n,n,n,n,n,
CCCN1CCc2c(sc(NC(=O)c3ccc(S(=O)(=O)N4CCCC4)cc3)c2C(N)=O)C1,47,41,n,120,n,n,n,n,n,caTPT1 confirm=132;RNase T1 counter=132;HNF4a DNA conf=54
CCN(CC)c1ccc(N2C(=O)CSC2=S)cc1,51,n,n,n,n,n,n,61,n,
Cc1ccc(N2C(=O)Nc3ccccc3S2(=O)=O)cc1Cl,n,n,n,n,n,n,x,x,x,
O=C(COc1c(Br)cc(Br)c2cccnc12)N1CCCCC1,n,n,n,n,n,n,x,x,x,
CCCN(CC(=O)Nc1cc(C)on1)S(=O)(=O)c1cccc(C(F)(F)F)c1,35,n,n,n,n,n,n,n,n,
COc1ccccc1/C=N\NC(=O)c1c(C)nc2ccc(Cl)cn12,n,n,n,x,n,n,x,x,x,
O=C(/C=C/c1ccc(Br)cc1)c1ccc(NC(=O)c2ccco2)cc1,55.3,n,n,n,n,n,n,n,n,
CC(C)NC(=O)c1ccc(S(=O)(=O)N(C)C)cc1,39.2,n,n,n,n,n,n,n,n,
O=C1N/C(=N/NC(=O)c2cccc3ccccc23)S/C1=C\c1ccccc1OCc1ccccc1,45,n,n,x,x,n,n,n,n,
CCOC(=O)C[N+]1(C)CCN(C(C)=O)CC1,n,n,n,n,n,n,x,x,x,
CCCC(=O)Nc1ccc(-c2nc3ncccc3o2)cc1,n,n,n,x,x,n,x,x,x,
COc1cc(-c2cc(-c3ccc(N)cc3)[nH]c(=O)c2C#N)cc(OC)c1OC,x,55,n,103,n,n,x,x,x,caTPT1 confirm=103;RNase T1 counter=105;HNF4a DNA conf=83
C=CC[C@H](CC(=O)NCCO)C(=O)NCCOC(=O)[C@@H](CC=C)CC(=O)OC(C)(C)C,n,n,n,x,n,n,x,x,x,
CC(=O)Nc1c(O)c2cccc3c2n(c1=O)CCC3,n,n,n,n,n,n,x,x,x,
COc1ccc(-n2c(C)cc(/C=C3\SC(=S)NC3=O)c2C)cc1,45,40,n,30,n,n,n,n,n,caTPT1 confirm=24;RNase T1 counter=36;HNF4a DNA conf=59
CCOC(=O)CSC1=NC(=O)/C(=C\c2ccc(Cl)cc2)S1,50.4,n,n,30.0,n,n,74.3,n,66.1,caTPT1 confirm=52.3;RNase T1 counter=62.3
Cc1ccnc(NC(=O)c2ccc(S(=O)(=O)NCc3ccco3)cc2)c1,n,n,n,n,n,n,x,x,x,
CC(C)c1ccc(CNC(=O)C2CCCN2S(=O)(=O)c2ccccc2)cc1 (configuration not stated),n,n,n,n,n,n,x,x,x,
COc1ccc(OCC(=O)NNC(=O)c2cccs2)cc1,125.4,n,n,n,n,n,n,n,n,
CC(=O)Nc1ccc(/C(C)=N/NC(=O)c2ccc(COc3ccccc3Cl)o2)cc1,70,n,n,n,n,n,46,n,n,
COc1ccc2[nH]cc(/C=C/c3cc[n+](C)cc3)c2c1,116,52,n,71,n,n,114,n,114,caTPT1 confirm=83;RNase T1 counter=90;HNF4a DNA conf=114
SMILES,Rpn11 block,HNF4A DNA FP,CSN deneddyl inh,TPT1 inh,Neddylation inh,Rin1 Abl inh,Rpn11 confirm,MMP-2 counter,Thrombin FP,others
COCCCNC(=S)N(CCO)Cc1cc2cc3c(cc2[nH]c1=O)OCCO3,n,n,n,n,n,n,x,x,x,
CCc1ccc(S(=O)(=O)N2CC(=O)Nc3ccccc32)cc1,n,n,n,n,n,n,x,x,x,
O=[N+]([O-])c1cccc(-c2ccc(/C=N/Nc3nc(N4CCCCC4)nc(N4CCCCC4)n3)o2)c1,n,n,n,n,n,n,x,x,x,
COc1ccc2c(c1)C1=NN(/C(C)=C/C(C)=O)C(c3cccc(F)c3)C1CC2 (configuration not stated),59,n,n,n,n,n,n,n,n,
CCOC(=O)c1c(NC(=S)Nc2ccc(Cl)cc2)sc2c1CCN(C)C2,x,58,61,91,n,n,x,x,x,caTPT1 confirm=88;RNase T1 counter=91;HNF4a DNA conf=83
CSc1nsc(/C=C/Nc2cccc(Cl)c2)c1C#N,n,40,n,36,n,n,x,x,x,caTPT1 confirm=26;RNase T1 counter=34;HNF4a DNA conf=41
CSc1nsc(/C=C/Nc2ccc(Cl)cc2)c1C#N,43,40,n,32,n,n,n,n,n,caTPT1 confirm=70;RNase T1 counter=82;HNF4a DNA conf=61
CC1CCCN(c2nc3nonc3nc2Nc2ccccc2F)C1 (configuration not stated),n,n,n,n,n,n,x,x,x,
Cc1nnsc1Sc1ccccc1,n,n,n,n,n,n,x,x,x,
CC(=O)COc1ccc2c3c(c(=O)oc2c1)CCCC3,n,n,n,n,x,n,x,x,x,
CC(NC(=O)C1CCN(C(=O)c2ccc(F)cc2)CC1)c1ccc(S(N)(=O)=O)cc1 (configuration not stated),n,n,n,x,n,n,x,x,x,
Cc1ccc(C(=O)N/C(=C/c2ccco2)C(=O)N2CCCCC2)cc1,n,n,n,n,n,n,x,x,x,
O=C(NCC1CCN(c2ccc(S(=O)(=O)N3CCOCC3)cc2)CC1)Nc1ccccc1,n,n,n,n,n,n,x,x,x,
CN(C(=O)CSc1nc(-c2cccs2)nc2ccccc12)C1CCS(=O)(=O)C1 (configuration not stated),n,n,n,x,n,n,x,x,x,
Clc1cccc(CN2CCN(Cc3nc(CCc4ccccc4)no3)CC2)c1,n,n,n,n,n,n,x,x,x,
COc1ccc(-c2noc(Cn3cc(S(=O)(=O)N4CCCC4)ccc3=O)n2)cc1,n,n,n,x,n,n,x,x,x,
